pEC50, pIC50: −log10 of the molar value.
Tested on: not listed separately
Assay: Cytotoxicity against human RD cells assessed as reduction in cell viability measured after 4 days by MTS/PMS assay
Assay type: toxicity, cell-based
Conditions: time 4 day

SMILES | CC50 at 96 h [µM]
O=C[C@H](C[C@@H]1CCNC1=O)NC(=O)[C@H](Cc1ccccc1)NC(=O)c1ccc2[nH]ccc2c1 | > 100
CC(C)[C@H](NC(=O)c1ccc2c(c1)OCCO2)C(=O)N[C@@H](Cc1ccccc1)C(=O)N[C@H](C=O)C[C@@H]1CCNC1=O | > 100
O=C[C@H](C[C@@H]1CCNC1=O)NC(=O)[C@H](Cc1ccccc1)NC(=O)c1ccc2c(c1)OCCO2 | > 100

Tested on: not listed separately
Assay: Inhibition of Human enterovirus 71 3C-like protease expressed in Escherichia coli BL21 (DE3) cells using Dacyl-KTSAVLQSGFRKMEEdans as fluorogenic substrate incubated for 10 mins by FRET assay
Design: species or system Enterovirus A71
Conditions: not given
Outline: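 EV71 3Cpro expressed with N-terminal His-SUMO2 tag, tag cut by SENP2, then purified on Ni-NTA, Q-Sepharose and Superdex200. Enzyme at 5 μM final, preincubated 10 min with serial compound dilutions in 25 mM Tris pH 8.0, 150 mM NaCl, 10% glycerol. Fluorescence read at ex 340/em 490 nm. IC50 (mean ± SD, ≥3 experiments) by nonlinear regression.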

SMILES | pIC50
O=C[C@H](C[C@@H]1CCNC1=O)NC(=O)[C@H](Cc1ccccc1)NC(=O)c1ccc2[nH]ccc2c1 | 5.42
CC(C)[C@H](NC(=O)c1ccc2c(c1)OCCO2)C(=O)N[C@@H](Cc1ccccc1)C(=O)N[C@H](C=O)C[C@@H]1CCNC1=O | 5.39
O=C[C@H](C[C@@H]1CCNC1=O)NC(=O)[C@H](Cc1ccccc1)NC(=O)c1ccc2c(c1)OCCO2 | 5.66

Tested on: Enterovirus A71
Assay: Antiviral activity against Human enterovirus 71 BrCr infected in human RD cells assessed as reduction in virus-induced cytopathic effect incubated for 4 days by MTS/PMS assay
Assay type: functional, organism-based
Conditions: Enterovirus A, 96 h
Outline: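 RD cells (2.5 × 10^4/well) adhered overnight, then infected with EV71 BrCr and given serial compound dilutions. Incubated 4 days, until full CPE in virus controls. Viability by MTS/PMS, absorbance at 498 nm after 1–2 h at 37 °C. Normalised to infected and uninfected untreated controls; EC50 by curve fitting.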

SMILES | pEC50
O=C[C@H](C[C@@H]1CCNC1=O)NC(=O)[C@H](Cc1ccccc1)NC(=O)c1ccc2[nH]ccc2c1 | 6.16
CC(C)[C@H](NC(=O)c1ccc2c(c1)OCCO2)C(=O)N[C@@H](Cc1ccccc1)C(=O)N[C@H](C=O)C[C@@H]1CCNC1=O | 6.36
O=C[C@H](C[C@@H]1CCNC1=O)NC(=O)[C@H](Cc1ccccc1)NC(=O)c1ccc2c(c1)OCCO2 | 6.52
